Results as given in ChEMBL document CHEMBL1138124, “Novel sulfonanilide analogues suppress aromatase expression and activity in breast cancer cells independent of COX-2 inhibition” (J Med Chem, 2006).
Activity calls are given as the source filed them. The rule behind the calls is not given here.

Columns and labels:
[1] = target: T1, Aromatase (Homo sapiens, UniProt P11511); assay: Inhibition of aromatase activity in human placental microsomes at 5 uM; parameters: species or system Placenta
T1 sequence (P11511 whole entry): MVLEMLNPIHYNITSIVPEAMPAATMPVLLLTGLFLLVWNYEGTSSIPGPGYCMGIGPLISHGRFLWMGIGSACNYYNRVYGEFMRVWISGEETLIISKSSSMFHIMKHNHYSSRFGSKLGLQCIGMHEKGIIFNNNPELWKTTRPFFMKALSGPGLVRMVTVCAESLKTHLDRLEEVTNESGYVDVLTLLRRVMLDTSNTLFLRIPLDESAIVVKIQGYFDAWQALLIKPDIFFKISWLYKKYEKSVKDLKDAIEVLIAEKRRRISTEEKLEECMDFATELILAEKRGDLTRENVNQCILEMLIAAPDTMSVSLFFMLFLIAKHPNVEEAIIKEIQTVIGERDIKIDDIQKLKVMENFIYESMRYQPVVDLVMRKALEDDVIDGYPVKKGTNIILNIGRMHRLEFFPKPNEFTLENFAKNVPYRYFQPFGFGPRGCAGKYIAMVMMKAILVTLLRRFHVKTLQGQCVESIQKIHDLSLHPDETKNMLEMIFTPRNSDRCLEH
Procedure, shortened: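 Human term placental microsomes (50 µg protein) incubated with 100 nM [1β-3H]androst-4-ene-3,17-dione for 15 min at 37 °C, compound at 5 µM. Quenched with chloroform; released 3H2O counted. Triplicates, with background taken from boiled microsomes. 50 µM aminoglutethimide served as positive control. Normalized to vehicle; three independent determinations.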

[2] = tested on: SK-BR-3; assay: Reduction in CYP19 mRNA expression in SKBr3 cells after 24h exposure to 25uM relative to control; type: functional, cell-based; settings: Homo sapiens
Procedure, shortened: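 SK-BR-3 cells were exposed 24 h to 25 µM agent or vehicle and total RNA isolated. DNase-treated RNA (2 µg) was reverse transcribed with random hexamers. CYP19 transcripts were quantified by real-time PCR (50 cycles, 95 °C 15 s / 60 °C 1 min), with 18S rRNA as housekeeping reference, relative to vehicle control.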

[3] = tested on: MDA-MB-231; assay: Reduction in PGE2 levels in MDA-MB-231 cell; type: functional, cell-based; settings: Homo sapiens
Procedure, shortened: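 MDA-MB-231 cells in phenol red-free MEM with 10% FBS were plated at 15 × 10^4 per dish, adhered overnight, then serum-starved 24 h. They were then treated 24 h at 37 °C with 25 µM agent or DMSO. PGE2 in the medium was measured by ELISA and normalized to total protein from NaOH extracts; mean ± SEM, n = 6.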

Row | Inhibition [1] | SMILES | Activity [2] | Activity [3]
1 | Not Active | CCCCCCOc1cc([N+](=O)[O-])ccc1N(C)S(C)(=O)=O |  | 
2 | Not Active | CC(C)Oc1cc([N+](=O)[O-])ccc1N(C)S(C)(=O)=O |  | 
3 | Not Active | CCCOc1cc([N+](=O)[O-])ccc1N(C)S(C)(=O)=O |  | 
4 | Not Active | CN(c1ccc([N+](=O)[O-])cc1OCC1CCCCC1)S(C)(=O)=O |  | inactive
5 | Not Active | CN(c1ccc([N+](=O)[O-])cc1OC1CCCC1)S(C)(=O)=O |  | inactive
6 | Not Active | CCCCCCCCCOc1cc([N+](=O)[O-])ccc1N(C)S(C)(=O)=O |  | 
7 | Not Active | COc1cc([N+](=O)[O-])ccc1N(C)S(C)(=O)=O |  | 
8 | Not Active | CCCOc1cc([N+](=O)[O-])ccc1NS(C)(=O)=O |  | 
9 | Not Active | CCC(CC)Oc1cc([N+](=O)[O-])ccc1N(C)S(C)(=O)=O | Active | inactive

The remaining lines, values behind:

Row | SMILES | Inhibition [1] | Activity [2] | Activity [3]
10 | COc1cc([N+](=O)[O-])ccc1NS(C)(=O)=O | Not Active |  | 
11 | CN(c1ccc([N+](=O)[O-])cc1OC1CCCCC1)S(C)(=O)=O | Not Active | Active | inactive
12 | CS(=O)(=O)Nc1ccc([N+](=O)[O-])cc1OC1CCCC1 | Not Active |  | Active
13 | CCC(CC)Oc1cc([N+](=O)[O-])ccc1NS(C)(=O)=O | Not Active | Active | Active
14 | CC(C)Oc1cc([N+](=O)[O-])ccc1NS(C)(=O)=O | Not Active |  | 
15 | CS(=O)(=O)Nc1ccc([N+](=O)[O-])cc1OC1CCCCC1 [NS-398] | Not Active | Active | Active
16 | CCCCCCCCCOc1cc([N+](=O)[O-])ccc1NS(C)(=O)=O | Not Active |  | 
17 | CS(=O)(=O)Nc1ccc([N+](=O)[O-])cc1OCC1CCCCC1 | Not Active |  | 
18 | CCCCCCOc1cc([N+](=O)[O-])ccc1NS(C)(=O)=O | Not Active |  | 
